Screens deposited in PubChem BioAssay by several laboratories.
Measles CPE: protection of cells from measles virus; Measles virus-infected cells, CPE protection, absorbance; protection (pct of control), % at 4 µM; 140,000 compounds, 1.5% hits; AID 841; in the data active means protection mostly above about 24%, no sharp cut-off; inactive means mostly below about 26%
Yeast life ext: yeast lifespan extension; S. cerevisiae growth with nicotinamide, OD615; deaD strain in restrictive glucose medium; inhibition of the nicotinamide effect, % at 10 µM; 130,000 compounds, 0.68% hits;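 active means inhibition above a set limit, placed 3 SD over the median of all compounds, cut at about 26% in these data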
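Buffer or medium: CSMM-D glucose medium, restrictive; test system: modified budding yeast, DeaD strain; compound: single dose 10 µM compound, 0.25% DMSO; schedule: culture preincubation 4 h, compound exposure 48 h, both 30 °C; detection: optical density (absorbance) at 615 nm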
hDAT+cocaine: human DAT dopamine uptake with cocaine, either direction; Q01959; LLC-PK1 hDAT cells, [14C]-dopamine uptake with cocaine IC80; actives deviate in either direction; B-score at 10 µM; 110,000 compounds, 1.3% hits;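 active means Z score or B-score, a plate-position-corrected score, falls beyond the plate's 99.7% confidence bounds, in either direction; inactive means both scores lie inside the 99.7% bounds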
Target sequence (Q01959 whole entry, looked up): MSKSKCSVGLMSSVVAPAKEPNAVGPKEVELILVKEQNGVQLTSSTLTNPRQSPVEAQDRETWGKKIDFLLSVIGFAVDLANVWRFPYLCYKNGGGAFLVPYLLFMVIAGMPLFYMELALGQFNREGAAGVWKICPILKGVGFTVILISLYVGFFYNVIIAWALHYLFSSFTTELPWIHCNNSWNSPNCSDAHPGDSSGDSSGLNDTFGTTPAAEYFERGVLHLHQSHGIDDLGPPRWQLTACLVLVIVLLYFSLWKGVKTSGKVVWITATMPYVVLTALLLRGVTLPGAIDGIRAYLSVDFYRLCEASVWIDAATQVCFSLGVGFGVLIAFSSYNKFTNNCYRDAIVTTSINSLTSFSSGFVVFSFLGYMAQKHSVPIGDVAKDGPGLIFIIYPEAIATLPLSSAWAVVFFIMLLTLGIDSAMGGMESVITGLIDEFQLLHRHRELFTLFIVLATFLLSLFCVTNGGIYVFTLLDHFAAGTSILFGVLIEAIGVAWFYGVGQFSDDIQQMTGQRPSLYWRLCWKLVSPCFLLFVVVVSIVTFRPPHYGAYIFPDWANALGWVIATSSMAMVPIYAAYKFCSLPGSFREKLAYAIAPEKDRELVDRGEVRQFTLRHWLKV
Yeast growth inh: chemicals that inhibit yeast BB579 growth in restrictive medium (lifespan-shortening candidates); S. cerevisiae BB579 growth, OD615, 48 h; inhibition, % at 10 µM; 140,000 compounds, 0.51% hits; AID 804;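 active means inhibition above a set limit, 3 SD over the mean compound inhibition, cut at about 44% in these data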
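System: DeaD yeast strain BB579; buffer or medium: CSMM-D dextrose restrictive medium; technique: OD at 615 nm; schedule: 4 h cell preincubation, 48 h compound exposure, 30 °C humidified; doses: single 10 µM dose; controls: amphotericin B 10 µg/mL, positive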
RAM inhibit: blocks the yeast RAM network; S. cerevisiae dse1pr::URA3 reporter, 5-FOA growth OD615, 2 d; analog-sensitive cbk1-as2 kinase mutant strain; inhibition, % at 50 µM; 190,000 compounds, 1.8% hits; AID 868;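 active means inhibition above a set limit, 3 SD over mean compound inhibition, cut at about 8.4% in these data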;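 further: inhibition rescues growth on 5-FOA so higher OD means more RAM inhibition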
WT yeast gro inh: growth inhibition of WT yeast, mitochondrial fusion screen; mitochondrial fusion phenotypic screen, WT strain; inhibition, % at 10 µM; 190,000 compounds, 2.1% hits; in the data active means inhibition above about 58%; tested in S. cerevisiae
Numbers stand for hits; . = inactive; / = no result given. Only some compounds are listed: those with a hit (about 6.1% of all), similar ones and a draw of the others.

SMILES	Measles CPE	Yeast life ext	hDAT+cocaine	Yeast growth inh	RAM inhibit	WT yeast gro inh
COC(=O)CN1C(=S)N(c2ccc(OC)cc2)C(=O)/C1=C/c1ccc(OC)cc1	/	/	/	/	11	.
N#CC1=C(N)SC(N)=C(C#N)C1c1c(Cl)cccc1Cl	.	.	.	.	.	63
COc1cccc(C2CC(c3ccc(NS(C)(=O)=O)cc3)=NN2C(=O)c2ccccc2)c1OC (stereo unspecified)	/	/	/	/	.	.
CC(C)(C)C(=O)COC(=O)CNC(=O)c1ccc(Oc2ccccc2)cc1	.	.	.	.	.	.
N/C(=N\OC(=O)N1c2ccccc2Sc2ccccc21)c1ccccc1	.	.	/	.	.	65.7
N#C/C(=C\c1c(N2CCOCC2)nc2ccccn2c1=O)S(=O)(=O)c1ccccc1	27	.	.	.	.	.
COCCNS(=O)(=O)c1cccc2cccnc12	.	.	-2.7	.	.	.
O=[N+]([O-])c1ccc(N2CCN(CCOc3nonc3-c3ccccc3)CC2)c(Cl)c1	38.3	.	.	.	.	.
CN(C)c1nc(Oc2ccc(=O)[nH]n2)nc(N2CCCCC2)n1	.	.	.	.	.	.
CCn1c(=O)cc(OCC(=O)N(C)C2CCCCC2)c2ccccc21	.	.	2.4	.	.	.
COc1cc(S(=O)(=O)N(Cc2cccnc2)Cc2ccco2)ccc1-n1cnnn1	.	.	.	.	.	.
COc1ccc(C2CC(c3ccccc3)=NN2C(=O)COC(=O)C2(C)CC2(Cl)Cl)cc1 (stereo unspecified)	/	/	/	/	.	72
CCc1nnc(NC(=O)C2Cc3ccccc3CN2S(=O)(=O)c2cccs2)s1 (stereo unspecified)	.	.	.	.	.	.
O=C(N/N=C/c1ccc(N2CCOCC2)cc1)c1ccccc1OCCOc1ccccc1	/	/	/	/	.	.
CC(C)(C)N1CC(COc2ccccc2)OC1=O (stereo unspecified)	.	.	-8.9	.	.	.
c1ccc(NCc2nc3ccccc3n2CCOc2ccccc2)cc1	.	40.8	/	.	.	77.2
CC(C)(C)c1ccc(Cn2ccc(-c3ccc4c(c3)OCO4)n2)cc1	.	.	.	.	.	.
COc1ccc(/C=N/NC(=O)c2ccc(Cn3cc([N+](=O)[O-])cn3)o2)c(OC)c1C	.	.	/	.	9.5	.
COc1ccc(N(C)C(=O)CCC(=O)Nc2ccc3nc(N4CCOCC4)cc(C)c3c2)c(OC)c1	.	.	3.2	.	.	.
CN(C)S(=O)(=O)Oc1ccc(Cl)cc1C(=O)Nc1ccc(F)cc1F	/	/	/	/	.	.
CC(c1ccccc1)N(CCC(c1ccccc1)C1CCOC(C)(C)C1)C(=O)c1ccco1 (stereo unspecified)	.	.	/	.	.	79
Cc1nccn1CC(=O)N/N=C/c1cccc(O)c1	.	.	/	.	.	.
CN1CCN(C(=O)c2cc(COc3c(F)cccc3F)on2)CC1c1ccccc1 (stereo unspecified)	/	/	/	/	.	79
Cc1ccc(NC(=O)c2ccc(CSc3ccccn3)cc2)cc1	.	.	.	.	8.4	.
O=C1c2ccccc2C(=O)N1CSc1nnnn1-c1ccccc1	.	.	.	.	.	.
SMILES	Measles CPE	Yeast life ext	hDAT+cocaine	Yeast growth inh	RAM inhibit	WT yeast gro inh
CC(Oc1ccc(-c2ccccc2)c(F)c1)c1ccn(S(=O)(=O)c2ccc(F)cc2)n1 (stereo unspecified)	.	.	.	.	9.4	.
FC(F)(F)c1cccc(N2CCc3cn[nH]c32)c1	38.6	.	.	.	.	.
CN(Cc1c(O)ccc2c1oc(=O)c1ccccc12)C1CCCCC1	.	46.2	.	.	.	.
C[C@@H]1CCC[C@@]2(O[C@@H](CCO)C[C@@H](O)[C@@H]2O)O1	/	/	.	/	/	/
OCCN1CCN(c2ncnc3c2c(-c2ccccc2)cn3-c2ccc(Br)cc2)CC1	/	/	/	/	.	84.7
CCC(C)n1c(=S)[nH]c2c(sc3ccc([N+](=O)[O-])cc32)c1=O (stereo unspecified)	.	.	/	.	.	68.1
O=C(Cn1cnc2ccc(Cl)cc2c1=O)c1cccs1	52	.	.	.	.	.
COCCNC(=O)c1ccc(NC(C)=O)cc1	52	.	.	.	.	.
COc1ccccc1N1CCN(c2ncc(C(=O)N3CCN(c4cccc(Cl)c4)CC3)c3ccccc23)CC1	/	/	/	/	.	59
Cc1cccc(-n2cc(CN3CCN(Cc4nccn4C)CC3)c(-c3cccc(F)c3)n2)c1	/	/	/	/	.	86.1
O=C(OCC(=O)N1CCCc2ccccc21)c1cncc(Br)c1	.	.	/	.	.	.
O=[N+]([O-])c1cc(-c2ncccn2)cs1	.	.	/	.	.	.
CC(=O)NCCn1c(SCc2ccc(C)cc2C)nc2ccccc2c1=O	.	.	.	.	.	.
C=CCN(c1cccc(C(F)(F)F)c1)S(=O)(=O)c1cccc(C(=O)OCC(=O)Nc2ccccc2)c1	.	.	/	.	9.0	.
O=C(O/N=C\c1ccc(N2CCCCC2)c([N+](=O)[O-])c1)c1c(F)cccc1F	.	.	.	.	.	/
NS(=O)(=O)c1ccc(NC(=O)CN2CCCN(S(=O)(=O)c3ccc(F)cc3)CC2)cc1	/	/	/	/	.	.
NC(=O)C1(N2CCCCC2)CCN(C2CC(=O)NC2=O)CC1 (stereo unspecified)	.	/	.	.	.	.
O=C(NCc1nc2ccccc2[nH]1)C1=C[C@@H](c2ccc(C(F)(F)F)cc2)C[C@@H](OCc2ccc(CO)cc2)O1	/	/	.	/	/	/
COCCCNC(=S)N1CCCN(c2nc3cc(C)c(C)cc3cc2C#N)CC1	/	/	/	/	.	.
CCN1C(=O)S/C(=C/c2c(OCc3ccc(C(=O)O)cc3)ccc3ccccc23)C1=O	.	.	/	.	.	72.7
O=C(NC1CCCCC1)c1ccc(S(=O)(=O)N2CCOCC2)cc1	.	.	.	.	.	.
O=C(CC(=O)c1cc(Cl)ccc1O)c1ccccc1	.	.	.	82	.	.
COc1ccc(OC)c(/C=N/NC(=O)CCc2ccc(O)c(O)c2)c1	.	.	/	.	.	.
CC(=O)Nc1ccc(OS(=O)(=O)c2ccc([N+](=O)[O-])cc2)cc1	/	/	/	/	.	.
Cc1ccc(C)c(OCCCCn2ccnc2)c1	.	.	.	.	.	.
SMILES	Measles CPE	Yeast life ext	hDAT+cocaine	Yeast growth inh	RAM inhibit	WT yeast gro inh
CCOc1ccc(/C=N/n2c(SC)nnc2-c2ccccc2)cc1OCC	.	.	3.3	.	.	.
CCOC(=O)c1c(NC(=O)CSc2nnc(C)s2)sc2c1CCCCC2	.	.	.	.	.	.
O=C1C(C2=C(O)c3ccccc3C2=O)=Nc2ccccc21	.	45	.	.	.	.
Cc1cc(C(=O)N/N=C/c2cccc([N+](=O)[O-])c2)c(C)o1	33.5	.	.	.	.	.
O=C(NCCn1cc(SCc2ccc(F)cc2)c2ccccc21)c1c(F)cccc1F	.	.	.	.	.	.
Cc1[nH]c2ccccc2c1C(=O)COC(=O)c1ccc2c(=O)n3c(nc2c1)CCC3	/	/	/	/	9.1	.
COc1cc(/C=C/C(=O)O)cc(OC)c1O	/	/	.	/	/	/
